# Measurements from paper PMC7814360 (Investigative Ophthalmology & Visual Science, 2021).
# pKd: −log10 of the molar value. Ends that are not written are not given here.
# Assays:
# [1] = test system: HRECs; test: Cellular uptake, flow cytometry quantitative analysis; type: in vitro ADME, human; conditions: 200 µM, three independent assays
# How it was run: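 HRECs were seeded at 1 × 10^6 on a 30-mm plate. At confluence they were exposed to FITC-labeled test peptide at 200 μM in complete medium for 30 min, 1, 6, 12 and 24 h. Cells were washed, trypsinized, resuspended in PBS and kept dark. FITC-positive cell number and mean fluorescence intensity were read by flow cytometry. Three independent assays; means ± SEM.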
# [2] = test system: HRECs; test: Tube formation assay on Matrigel; type: cell-based, human; conditions: 25 ng/mL VEGF, three independent assays
# How it was run: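 About 2 × 10^4 HRECs were seeded on Matrigel-precoated wells, with or without 25 ng/mL VEGF, alongside test peptides or Avastin. Incubation was at 37°C for four hours per methods (three hours per legend). Three random fields per well were photographed, and total tube length and branch points were quantified by ImageJ. Three independent assays; means ± SEM.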
# [3] = test system: HRECs; test: Cell migration; type: cell-based, human; conditions: 25 ng/mL VEGF; 200 µM H-KI20 or H-KI20S, or 12.5 mg/mL bevacizumab; 12 hours; three independent assays
# [4] = Stability assay of H-KI20 in aqueous solutions; type: physicochemical; conditions: 200 µg/mL, HPLC
# [5] = biological target: JNK2 (Homo sapiens, UniProt P45984); test: Surface plasmon resonance; type: binding
# How it was run: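 SPR was run on a Biacore T200. The chip was conditioned with 500 mM EDTA and 100 mM NaOH. Recombinant human JNK2 at 27.5 μg/mL was captured on an NTA chip at 10 μL/min. Serial peptide concentrations were injected in PBS with 0.05% Tween-20, pH 7.4, at 25°C (association 120 s, dissociation 180 s). Double reference subtraction was applied, then a global Langmuir 1:1 fit.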
# [6] = test system: retina; test: Histologic examination of retina after intravitreal injection; type: in vivo, mouse; conditions: 50 or 75 mM H-KI20 intravitreal, five days later, mice
# [7] = test system: HRECs; test: Cytotoxicity, MTS; type: cell-based, human; conditions: H-KI20 at different concentrations; three independent assays
# How it was run: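 HRECs were seeded in 96-well plates at […]. They were treated with VEGF or test peptide, and viability was read by MTS following the manufacturer's protocol.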
# [8] = test system: cornea neovascularization; conditions: topical application of high concentrations; cited from earlier work
# [9] = test system: HRECs; test: High-content image analysis, cell roundness; type: cell-based, human; conditions: H-KI20 alone, 30 hours, Operetta HCA, interval 0.5 h
# How it was run: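 About 3 × 10^4 HRECs/well were plated in 12-well plates and allowed to attach overnight. Test compound was added 2 h before imaging. Cells were imaged live in an Operetta high-content system for […] at 0.5-h intervals. Roundness is a shape index normalized to 1.0 for a perfect circle, decreasing for elongated or irregular cells.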
# [10] = Quantification of H-KI20 in ocular tissues after topical instillation; type: in vivo; conditions: mouse CNV model, 0.5, 1 and 3 hours after topical instillation, PRM
# How it was run: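 Choroidal neovascularization was induced in adult C57BL/6J mice with four 532-nm laser burns (100 ms, 50 μm, 120 mW) around the optic disc. On day 7, 6 μL of FITC-labeled test peptide (2 mM) was instilled topically six times at 10-min intervals (n = 3 per group). At 0.5, 1 and 3 h, sclera–choroid–RPE complex and retina were trypsin-digested. A 100 ng/mL stable-isotope-labeled internal standard was spiked in, and samples were quantified by nano-UPLC–Orbitrap PRM.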
# Chain of JNK2 (P45984 whole entry): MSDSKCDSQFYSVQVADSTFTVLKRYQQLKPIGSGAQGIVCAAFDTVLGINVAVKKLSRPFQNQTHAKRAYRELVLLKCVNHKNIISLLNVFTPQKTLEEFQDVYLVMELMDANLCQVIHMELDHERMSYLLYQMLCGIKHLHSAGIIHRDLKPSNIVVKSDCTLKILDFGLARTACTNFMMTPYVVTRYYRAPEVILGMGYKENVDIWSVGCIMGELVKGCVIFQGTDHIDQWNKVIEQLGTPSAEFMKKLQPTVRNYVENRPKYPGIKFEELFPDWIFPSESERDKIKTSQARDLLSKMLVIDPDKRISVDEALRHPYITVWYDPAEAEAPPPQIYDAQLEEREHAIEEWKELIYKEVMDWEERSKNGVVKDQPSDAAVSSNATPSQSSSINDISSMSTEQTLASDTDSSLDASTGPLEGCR
substance,measurement,setting,value
"FITC-H-KI20: FITC-labeled H-KI20 used to test cellular permeability (IIGKGRSYKGTVSITKSGIK; also: FITC-labeled, site not given here)",mean fluorescence intensity (MFI) compared with untreated cells,[1]; 30 minutes,217 fold
same,MFI after 24 hours compared with that after 30 minutes,[1]; 24 hours vs 30 minutes,3.67 fold
Bevacizumab [Avastin],VEGF-induced tube formation (tube length and branch points),[2],significantly inhibited
same,migration of VEGF-stimulated HRECs (wound closure),[3],inhibited the migration of cells significantly
IIGKGRSYKGTVSITKSGIK [H-KI20],stability at 4°C compared with 37°C,"[4]; BSS, PBS and HBS, n = 4 or 5",more stable
same,stability in H2O and PBS,"[4]; H2O and PBS pH 7.4, 37°C, incubation for 24 or 48 hours",partially degraded
same,pKd,[5],4.08
same,retinal histology (HE) after intravitreal injection,[6],"All layers of the retina were normal and intact, without edema or inflammatory or immune reactions"
same,cytotoxicity / proliferation of HRECs (MTS),[7],no effect on the proliferation of HRECs
same,cell ultrastructure of cornea and conjunctiva,[8],no effect on the cell ultrastructure of cornea and conjunctiva
same,cell roundness,[9],no effect on the roundness of cells
same,persistence of concentration in ocular tissues after topical instillation,[10],maintained for at least three hours
